Ki and IC50 data for 19 molecules are collected here from ChEMBL document CHEMBL3399930, “Rat hormone sensitive lipase inhibition by cyclipostins and their analogs” (Bioorg Med Chem, 2015).

Each structure is given as a SMILES string.

The first assay deals with T1, Hormone-sensitive lipase (Rattus norvegicus, UniProt P15304).
T1 sequence (P15304 whole entry): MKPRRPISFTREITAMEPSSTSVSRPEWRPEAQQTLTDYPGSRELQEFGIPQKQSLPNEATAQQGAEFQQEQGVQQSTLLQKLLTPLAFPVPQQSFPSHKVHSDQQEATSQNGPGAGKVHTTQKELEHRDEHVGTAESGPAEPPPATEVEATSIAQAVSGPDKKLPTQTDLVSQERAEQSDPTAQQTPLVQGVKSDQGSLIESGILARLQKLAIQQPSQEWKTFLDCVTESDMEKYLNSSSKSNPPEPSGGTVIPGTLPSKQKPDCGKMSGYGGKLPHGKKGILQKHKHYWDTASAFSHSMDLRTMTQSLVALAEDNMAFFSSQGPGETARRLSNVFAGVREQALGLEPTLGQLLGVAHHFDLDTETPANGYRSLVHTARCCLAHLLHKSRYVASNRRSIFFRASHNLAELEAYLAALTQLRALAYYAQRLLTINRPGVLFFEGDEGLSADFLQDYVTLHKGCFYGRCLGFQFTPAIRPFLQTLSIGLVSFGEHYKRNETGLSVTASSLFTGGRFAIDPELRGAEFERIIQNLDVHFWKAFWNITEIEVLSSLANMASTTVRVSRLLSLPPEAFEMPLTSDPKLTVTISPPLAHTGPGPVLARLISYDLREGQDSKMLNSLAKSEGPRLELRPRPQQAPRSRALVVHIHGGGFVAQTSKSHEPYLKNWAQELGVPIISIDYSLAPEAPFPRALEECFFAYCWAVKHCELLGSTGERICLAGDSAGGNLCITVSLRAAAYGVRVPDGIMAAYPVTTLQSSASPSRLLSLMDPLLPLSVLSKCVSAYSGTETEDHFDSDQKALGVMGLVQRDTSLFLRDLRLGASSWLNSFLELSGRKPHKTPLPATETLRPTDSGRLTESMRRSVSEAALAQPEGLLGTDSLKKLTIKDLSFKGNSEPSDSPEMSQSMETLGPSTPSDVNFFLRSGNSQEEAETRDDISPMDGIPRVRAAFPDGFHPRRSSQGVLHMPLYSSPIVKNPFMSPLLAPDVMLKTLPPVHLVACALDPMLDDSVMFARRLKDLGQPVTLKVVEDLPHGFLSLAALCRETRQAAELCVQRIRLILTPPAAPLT
Description: Irreversible inhibition of rat hormone sensitive lipase assessed as relative residual activity by kinetic analysis. The method in brief: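 Recombinant His-tagged rat HSL, no preincubation, added directly at 37°C to liposomes containing both [3H]triolein and inhibitor, at several inhibitor concentrations. Samples every 3–5 min over 30 min. Released oleic acid extracted and measured by scintillation. Residual activity versus inhibitor concentration and time fitted to an irreversible inactivation scheme (k-2 ≈ 0) to obtain binding and inactivation constants.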
As to `CCCCCCCCCCCCCCCCO[P@]1(=O)OC[C@@H]2COC(=O)C2=C(C)O1` (relative stereo), the Ki stood at 0.04 µM.

Another assay deals with T1, Hormone-sensitive lipase. As to the kind of experiment: Inhibition of rat hormone sensitive lipase assessed as oleic acid release from [3H]triolein by scintillation counting. The method in brief:
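His-tagged rat HSL expressed in baculovirus-infected Sf9 cells, Ni-NTA purified. Enzyme (20–100 nM) preincubated 30 min on ice with inhibitor-containing PC/PI liposomes, no triolein. Substrate: liposomes of 200 μM PC/PI (3:1 w/w) with 500 μM triolein plus 3H-triolein. Buffer: 25 mM Tris, 150 mM NaCl, 0.2 mM EDTA, 1 mM β-mercaptoethanol, pH 7.4, with 0.2% BSA. Run at 37°C. Samples taken every 10 min (6–8 points), oleate extracted and counted. IC50 is the inhibitor level giving 50% activity, in triplicate.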
Take `CCCCCCCCCCCCCCCCCC[C@@H]1CC[P@@](=O)(OC)OC(C)=C1C(=O)OC` (relative stereo): the IC50 (in general, the midpoint of a concentration-inhibition curve) was over 100 µM.
On the same count and under the same terms, to `CCCCCCCCCCCCCCCCOP1(=O)OC(C)=C(C(=O)OC)CCC1(F)F` (stereo not given) belongs over 100 µM; to `CCCCCCCCCCCCCCCC[C@@H]1CC[P@@](=O)(OC)OC(C)=C1C(=O)OC` (relative stereo), 60 µM.
Still for that read-out and setting: the value for `CCCCCCCCCCCCCCCCO[P@]1(=O)OC[C@@H]2COC(=O)C2=C(C)O1` (relative stereo) was 0.025 µM; that for `CCCCCCCCCCCCCCCO[P@]1(=O)CC[C@@H]2COC(=O)C2=C(C)O1` (racemic) was 0.45 µM; that for `CCCCCCCCCCCCCCCO[P@]1(=O)CC[C@H]2COC(=O)C2=C(C)O1` (racemic) was 0.47 µM.
As for `CCCCCCCCCCCCCCCCO[P@]1(=O)CC[C@@H]2COC(=O)C2=C(C)O1` (racemic), the IC50 worked out at 6.9 µM.
Still for that read-out and setting: to `CO[P@@]1(=O)CC[C@H]2COC(=O)C2=C(C)O1` (relative stereo) belongs 100 µM.
On the same count and under the same terms, the value for `CCCCCCCCCCCCCCCCCC[C@H]1CC[P@@](=O)(OC)OC(C)=C1C(=O)OC` (relative stereo) was 27 µM.
`CCCCCCCCCCCC[C@H]1CC[P@@](=O)(OC)OC(C)=C1C(=O)OC` (relative stereo): the IC50 amounted to 13.5 µM.
The same measure, in the same setting: the value for `CCCCCCCCCCCCCCCC[C@H]1CC[P@@](=O)(OC)OC(C)=C1C(=O)OC` was 10 µM; that for `CCCCCCCCCCCCCCCO[P@]1(=O)OC[C@@H]2COC(=O)C2=C(C)O1` (racemic) was 0.9 µM.
`CCCCCCCCCCCCCCCCO[P@]1(=O)CC[C@H]2COC(=O)C2=C(C)O1` (racemic): the IC50 came to 0.36 µM.
On to `CCCCCCCCCCCCCCCCOP1(=O)OCCC(C(=O)OC)=C(C)O1` (stereo not given), for which the IC50 worked out at 0.06 µM.
Regarding `CO[P@]1(=O)OC[C@H]2COC(=O)C2=C(C)O1` (relative stereo) [CYCLOPHOSTIN], the IC50 is over 100 µM.
Still for that read-out and setting: to `CCCCCCCCCCCCCCCCO[P@]1(=O)OC[C@H]2COC(=O)C2=C(C)O1` (relative stereo) belongs 0.42 µM.
On the same count and under the same terms, the value for `CCCCCCCCCCCCCCCO[P@]1(=O)OC[C@H]2COC(=O)C2=C(C)O1` (racemic) was 0.075 µM; that for `CCCCCCCCCCCC[C@@H]1CC[P@@](=O)(OC)OC(C)=C1C(=O)OC` (relative stereo) was 35 µM; that for `CO[P@]1(=O)OC[C@@H]2COC(=O)C2=C(C)O1` (relative stereo) was over 100 µM.
